# Laboratory results reported in ChEMBL document CHEMBL4024801, “Synthesis and Structure-Activity Relationship (SAR) Studies of Novel Pyrazolopyridine Derivatives as Inhibitors of Enterovirus Replication” (J Med Chem, 2018).
# Columns and labels:
# Enterovirus A71 = experiment: Antiviral activity against Enterovirus A71 infected in monkey LLC-MK2 cells assessed as protection against virus-induced cytopathic effect after 3 to 4 days by crystal violet staining-based spectrophotometric method; type: functional, cell-based; settings: Enterovirus A
# Outline: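 EV-A71 was tested in LLC-MK2 cells grown in DMEM with 10% FBS, penicillin, streptomycin and glutamine, at a low MOI preset to give full CPE in 3–4 days. Compound was dissolved in DMSO and diluted 2-fold, in triplicate. Cells were fixed with formaldehyde when control CPE was maximal, then stained with crystal violet and read at OD590. EC50 came from a 7-point four-parameter or sigmoidal fit.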
# Coxsackievirus B3 = experiment: Antiviral activity against Coxsackievirus B3 infected in human HeLa-RW cells assessed as protection against virus-induced cytopathic effect after 3 to 4 days by crystal violet staining-based spectrophotometric method; type: functional, cell-based; settings: Enterovirus B
# Outline: (§1)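 HeLa-RW cells grown in DMEM with penicillin, streptomycin, glutamine and 10% FBS. They were infected at a low MOI pre-set to give full CPE in 3-4 days. Compound in DMSO was added as serial 2-fold dilutions (7 points), each in triplicate. When control CPE was maximal, cells were fixed with 4% formaldehyde, stained with 0.25% crystal violet and read at OD590. EC50 came from a four-parameter or sigmoidal fit.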
# Poliovirus 1 = experiment: Antiviral activity against Poliovirus 1 infected in human HeLa-RW cells assessed as protection against virus-induced cytopathic effect after 3 to 4 days by crystal violet staining-based spectrophotometric method; type: functional, cell-based; settings: Enterovirus C; outline: as §1
# Poliovirus 3 = experiment: Antiviral activity against Poliovirus 3 infected in human HeLa-RW cells assessed as protection against virus-induced cytopathic effect after 3 to 4 days by crystal violet staining-based spectrophotometric method; type: functional, cell-based; settings: Enterovirus C; outline: as §1
# LLC-MK2 = experiment: Cytotoxicity against monkey LLC-MK2 cells after 3 to 4 days by crystal violet staining-based spectrophotometric method; type: cell-based, Macaca mulatta; settings: rhesus monkey
# Outline: (§2)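 Uninfected cells (HeLa-RW or LLC-MK2, in DMEM with penicillin, streptomycin, glutamine and 10% FBS) were exposed to serial 2-fold compound dilutions for the same period as the CPE assay. They were then fixed with formaldehyde, stained with crystal violet and read by OD590 spectrophotometry to derive CC50. Values are means ± s.d. of 3 experiments, or the average of triplicates in one.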
# [1] = Cytotoxicity against human HeLa-RW cells after 3 to 4 days by crystal violet staining-based spectrophotometric method; type: cell-based; settings: hela-rw; outline: as §2
# [2] = Selectivity index, ratio of CC50 for monkey LLC-MK2 cells to EC50 for Enterovirus A71; type: toxicity; settings: read-out: Ratio CC50/EC50
# Outline: (§3)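 LLC-MK2 cells in DMEM with 10% FBS were used for both arms. For EC50, cells were infected with EV-A71 at a low MOI giving full CPE in 3–4 days and exposed to 2-fold compound dilutions, in triplicate. For CC50, uninfected cells got 2-fold dilutions for the same period. Both arms were formaldehyde-fixed, crystal violet-stained and read at OD590.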
# [3] = Selectivity index, ratio of CC50 for human HeLa-RW cells to EC50 for Coxsackievirus B3; type: toxicity; settings: read-out: Ratio CC50/EC50
# Outline: as §3, with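 “HeLa-RW” for “LLC-MK2”, “CVB3-H3” for “EV-A71”, “triplicate, with a 7-point fit.” for “triplicate.”, “fixed,” for “formaldehyde-fixed,”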
# [4] = Selectivity index, ratio of CC50 for human HeLa-RW cells to EC50 for Poliovirus 1; type: toxicity; settings: read-out: Ratio CC50/EC50
# Outline: (§4)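 HeLa-RW cells grown in DMEM with penicillin, streptomycin, glutamine and 10% FBS were infected at a low MOI chosen to give full CPE in 3-4 days. Serial 2-fold compound dilutions from DMSO stocks were tested in triplicate. When control CPE was maximal, cells were formaldehyde-fixed, crystal violet-stained and read at OD590. EC50 came from a 7-point curve. CC50 used uninfected cells over the same period.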
# [5] = Selectivity index, ratio of CC50 for human HeLa-RW cells to EC50 for Poliovirus 3; type: toxicity; settings: read-out: Ratio CC50/EC50; outline: as §4
Compound,EC50 (Enterovirus A71),EC50 (Coxsackievirus B3),EC50 (Poliovirus 1),EC50 (Poliovirus 3),CC50 (LLC-MK2),CC50 [1],selectivity ratio [2],selectivity ratio [3],selectivity ratio [4],selectivity ratio [5]
CC(C)n1ncc2c(C(=O)Nc3cc(C(N)=O)ccc3F)cc(-c3cccs3)nc21,0.5 µM,0.8 µM,5 µM,5 µM,25 µM,18.8 µM,50,23.5,3.8,3.8
CC(C)n1ncc2c(C(=O)N3CCc4cc(F)ccc43)cc(-c3cccs3)nc21,1.3 µM,1.9 µM,10 µM,10 µM,> 200 µM,18.8 µM,> 153,9.9,1.9,1.9
